What was measured:
[1] = tested on: HCT116 (ATCC – CCL-247, colon carcinoma); assay: MTT cell viability assay, HCT116; format: cell-based; details: Homo sapiens, HCT-116, read-out: IC50 HCT116
[2] = tested on: MCF7 cells; assay: Cell cycle analysis; format: cell-based; details: for S phase population / cells in G1 phase / cells in G2 (G2/M) phase: MCF7, 24 hours; for S phase population: compounds at IC50; for cells in G1 phase / cells in G2 (G2/M) phase / G1 phase population / G2 (G2/M) phase population: compounds at IC50, ETP 10 μM; for G1 phase population / G2 (G2/M) phase population: MCF7, 48 hours
Outline: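 MCF7 cells were treated with the test compounds for 24 and 48 h, with etoposide as the positive control and 0.1% DMSO as the vehicle. Cells were stained with propidium iodide and their G1, S and G2 distribution was read by flow cytometry. n = 3; two-way ANOVA with Tukey's test.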

[3] = tested on: chorioallantoic membrane (CAM) blood vessel formation; assay: Ex ovo chorioallantoic membrane; format: in vivo, chicken; details: concentration-dependent, over time
[4] = tested on: MRC5 (ATCC – CCL-171, human diploid fibroblast cell line); assay: cells; details: MRC5, read-out: IC50 MRC5
[5] = tested on: MCF7 breast cancer cells; assay: Apoptosis, annexin V staining and flow cytometry; format: cell-based
Outline: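 MCF7 cells were exposed to the test compounds for 24 or 48 h, with etoposide (10 μM) as the positive control and 0.1% DMSO as the untreated control. Cells were stained with annexin V and analysed by flow cytometry into live, early apoptotic and late apoptotic fractions.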

[6] = tested on: MCF-7 cells; assay: Colony formation assay; format: cell-based
[7] = tested on: MCF7 (ATCC – HTB-22, breast carcinoma); assay: MTT cell viability assay, MCF7; format: cell-based; details: for IC50: Homo sapiens, MCF7, read-out: IC50 MCF7; for higher potency compared to previously reported fused pyran derivative III: MCF7 IC50 versus III
[8] = tested on: MCF7 spheroids; assay: Spheroid formation assay; format: cell-based; details: 72 hours of treatment
Outline: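 Agar was liquefied in normal saline, sterilized and cast into 3D molds, which were rinsed with culture medium. MCF7 cells were seeded onto the molds and left 20 min to adhere, then medium with varied test-compound concentrations was added. Spheroid dimensions were tracked by live-cell imaging and compared with untreated controls.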

[9] = tested on: A549 (ATCC – CCL-185, lung carcinoma); assay: MTT cell viability assay, A549; format: cell-based; details: Homo sapiens, A549, read-out: IC50 A549
[10] = tested on: MCF7 cell line; assay: γH2AX labelling for DNA double-strand breaks; format: cell-based; details: compounds at IC50, etoposide 10 μM
Outline: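 To detect DNA double-strand breaks, MCF7 cells were exposed to the test compounds for 24 and 48 h, with etoposide as the positive control and 0.1% DMSO as the vehicle. γH2AX labelling was quantified by flow cytometry. n = 3; two-way ANOVA with Tukey's test.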

[11] = tested on: MRC5 (ATCC – CCL-171, human diploid fibroblast cell line)
[12] = MCF7, 24 hours, compounds at IC50
[13] = MCF7, 24 hours, compounds at IC50, etoposide 10 μM
[14] = MCF7, 48 hours, compounds at IC50, etoposide 10 μM

| Structure (SMILES) | IC50 [1] [µM] | IC50 [7] [µM] | IC50 [9] [µM] | S phase population [2] [%] | cells in G1 phase [2] [%] | cells in G2 (G2/M) phase [2] [%] | G1 phase population [2] [%] | new blood vessel formation versus untreated controls [3] | IC50 [4] [µM] | live cells [5, 12] [%] | early apoptotic cells [5, 13] [%] | late apoptotic cells [5, 13] [%] | early apoptotic cells [5, 14] [%] | late apoptotic cells [5, 14] [%] | percentage of colony formation ([6]; MCF-7, compound at IC10) [%] | percentage of colony formation ([6]; MCF-7, compound at IC50) [%] | percentage of colony formation ([6]; MCF-7, compound at IC90) [%] | higher potency compared to previously reported fused pyran derivative III [7] [fold] | γH2AX levels ([10]; MCF7, 24 hours) | γH2AX levels ([10]; MCF7, 48 hours) | further results |
| --- | --- | --- | --- | --- | --- | --- | --- | --- | --- | --- | --- | --- | --- | --- | --- | --- | --- | --- | --- | --- | --- |
| Cc1nccn1-c1ccc(C2C(C#N)=C(N)OC3=C2C(=O)CC(C)(C)C3)cc1 (stereo not shown) [Compound 8a, 2-Amino-7,7-dimethyl-4-(4-(2-methyl-1H-imidazol-1-yl)phenyl)-5-oxo-5,6,7,8-tetrahydro-4H-chromene-3-carbonitrile] | 143 ± 6.35 | 8.24 ± 0.19 | 111 ± 4.91 | 21.11 ± 3.39 | 37.08 ± 5.07 | 30.63 ± 4.35 | 47.08 ± 0.6 | significant reduction in new blood vessel formation | > 200 | 86.4 ± 0.15 | 4.27 ± 0.20 | 7.6 ± 0.01 | 5.89 ± 0.20 | 6.17 ± 0.13 | 94.3 ± 4.04 | 74.3 ± 2.08 | 5.67 ± 4.04 | 1.5 | 2.89 ± 0.99 | 20.3 ± 2.74 | spheroid size versus untreated control [8]: pronounced reduction in size; toxicity to MRC5 (MCR5) cells [11]: nontoxic |
| Cc1cn(-c2ccc(C3C(C#N)=C(N)OC4=C3C(=O)CC(C)(C)C4)cc2)cn1 (stereo not shown) [Compound 8b, 2-Amino-7,7-dimethyl-4-(4-(4-methyl-1H-imidazol-1-yl)phenyl)-5-oxo-5,6,7,8-tetrahydro-4H-chromene-3-carbonitrile] | 129 ± 5.79 | 4.22 ± 0.81 | 110 ± 4.94 | 15.11 ± 2.59 | 41.59 ± 7.44 | 30.79 ± 5.11 | 45.22 ± 0.82 | significant reduction in new blood vessel formation | > 200 | 87.55 ± 0.08 | 2.66 ± 0.12 | 7.87 ± 0.02 | 5.27 ± 0.13 | 9.46 ± 0.22 | 97.7 ± 1.53 | 76 ± 2.65 | 15 ± 5 | 3 | 4.71 ± 0.75 | 21.62 ± 3.38 | G2 (G2/M) phase population [2]: 28.83 ± 0.52%; debris/dead cells ([5]; MCF7, 48 hours, compound at IC50): 0.82 ± 0.30%; live cells [5, 14]: 84.45 ± 0.64%; spheroid size versus untreated control [8]: marked reduction in size; toxicity to MRC5 (MCR5) cells [11]: nontoxic |
| COc1cc([C@@H]2c3cc4c(cc3[C@@H](O[C@@H]3O[C@@H]5CO[C@@H](C)O[C@H]5[C@H](O)[C@H]3O)[C@H]3COC(=O)[C@H]23)OCO4)cc(OC)c1O [Etoposide, reference compound] | – | – | – | – | 26.61 ± 0.54 | 49.03 ± 0.99 | 18.3 ± 1.67 | – | – | – | 6.42 ± 0.27 | 12.25 ± 0.08 | 3.28 ± 0.16 | 11.8 ± 0.29 | – | – | – | – | 8.8 ± 0.62 | 39.44 ± 1.69 | G2 (G2/M) phase population [2]: 59.36 ± 4.79%; live cells [5, 14]: 83.15 ± 0.50% |

Continued, in another order:

| IC50 [1] [µM] | IC50 [7] [µM] | IC50 [9] [µM] | Structure (SMILES) | S phase population [2] [%] | cells in G1 phase [2] [%] | cells in G2 (G2/M) phase [2] [%] | G1 phase population [2] [%] | new blood vessel formation versus untreated controls [3] | IC50 [4] [µM] | live cells [5, 12] [%] | early apoptotic cells [5, 13] [%] | late apoptotic cells [5, 13] [%] | early apoptotic cells [5, 14] [%] | late apoptotic cells [5, 14] [%] | percentage of colony formation ([6]; MCF-7, compound at IC10) [%] | percentage of colony formation ([6]; MCF-7, compound at IC50) [%] | percentage of colony formation ([6]; MCF-7, compound at IC90) [%] | higher potency compared to previously reported fused pyran derivative III [7] [fold] | γH2AX levels ([10]; MCF7, 24 hours) | γH2AX levels ([10]; MCF7, 48 hours) | further results |
| --- | --- | --- | --- | --- | --- | --- | --- | --- | --- | --- | --- | --- | --- | --- | --- | --- | --- | --- | --- | --- | --- |
| > 200 | 52.2 ± 1.34 | > 200 | COc1ccc(-n2cc(COc3ccc(C4C(C#N)=C(N)Oc5cc(C)oc(=O)c54)cc3)nn2)cc1 (stereo not shown) [Compound 17e, 2-Amino-4-(4-((1-(4-methoxyphenyl)-1H-1,2,3-triazol-4-yl)methoxy)phenyl)-7-methyl-5-oxo-4H,5H-pyrano[4,3-b]pyran-3-carbonitrile] | – | – | – | – | – | > 200 | – | – | – | – | – | – | – | – | – | – | – | – |
| > 200 | 30.3 ± 1.73 | > 200 | Cc1cc2c(c(=O)o1)C(c1ccc(-n3ccnn3)cc1)C(C#N)=C(N)O2 (stereo not shown) [Compound 17f, 4-(4-(1H-1,2,3-Triazol-1-yl)phenyl)-2-amino-7-methyl-5-oxo-4H,5H-pyrano[4,3-b]pyran-3-carbonitrile] | – | – | – | – | – | > 200 | – | – | – | – | – | – | – | – | – | – | – | – |
| > 200 | 39.2 ± 2.71 | 164 ± 3.26 | Cc1cc2c(c(=O)o1)C(c1ccc(-n3cnnn3)cc1)C(C#N)=C(N)O2 (stereo not shown) [Compound 17g, 4-(4-(1H-Tetrazol-1-yl)phenyl)-2-amino-7-methyl-5-oxo-4H,5H-pyrano[4,3-b]pyran-3-carbonitrile] | – | – | – | – | – | > 200 | – | – | – | – | – | – | – | – | – | – | – | – |

From publication PMC12135072 (RSC Medicinal Chemistry, 2025)
